Rows were chosen to be rich in hits. Some 1.9% of all compounds tested hit in one or more screens of this group.
PLC-gamma1 inh: blocks human PLC-gamma1 enzyme activity; P19174; purified PLC-gamma1, fluorogenic substrate, fluorescence; inhibition, % at 12.2 µM; actives 0.84% (n = 370,000); AID 720700; in the data active means inhibition above about 9.5%
Target sequence (P19174 whole entry, looked up): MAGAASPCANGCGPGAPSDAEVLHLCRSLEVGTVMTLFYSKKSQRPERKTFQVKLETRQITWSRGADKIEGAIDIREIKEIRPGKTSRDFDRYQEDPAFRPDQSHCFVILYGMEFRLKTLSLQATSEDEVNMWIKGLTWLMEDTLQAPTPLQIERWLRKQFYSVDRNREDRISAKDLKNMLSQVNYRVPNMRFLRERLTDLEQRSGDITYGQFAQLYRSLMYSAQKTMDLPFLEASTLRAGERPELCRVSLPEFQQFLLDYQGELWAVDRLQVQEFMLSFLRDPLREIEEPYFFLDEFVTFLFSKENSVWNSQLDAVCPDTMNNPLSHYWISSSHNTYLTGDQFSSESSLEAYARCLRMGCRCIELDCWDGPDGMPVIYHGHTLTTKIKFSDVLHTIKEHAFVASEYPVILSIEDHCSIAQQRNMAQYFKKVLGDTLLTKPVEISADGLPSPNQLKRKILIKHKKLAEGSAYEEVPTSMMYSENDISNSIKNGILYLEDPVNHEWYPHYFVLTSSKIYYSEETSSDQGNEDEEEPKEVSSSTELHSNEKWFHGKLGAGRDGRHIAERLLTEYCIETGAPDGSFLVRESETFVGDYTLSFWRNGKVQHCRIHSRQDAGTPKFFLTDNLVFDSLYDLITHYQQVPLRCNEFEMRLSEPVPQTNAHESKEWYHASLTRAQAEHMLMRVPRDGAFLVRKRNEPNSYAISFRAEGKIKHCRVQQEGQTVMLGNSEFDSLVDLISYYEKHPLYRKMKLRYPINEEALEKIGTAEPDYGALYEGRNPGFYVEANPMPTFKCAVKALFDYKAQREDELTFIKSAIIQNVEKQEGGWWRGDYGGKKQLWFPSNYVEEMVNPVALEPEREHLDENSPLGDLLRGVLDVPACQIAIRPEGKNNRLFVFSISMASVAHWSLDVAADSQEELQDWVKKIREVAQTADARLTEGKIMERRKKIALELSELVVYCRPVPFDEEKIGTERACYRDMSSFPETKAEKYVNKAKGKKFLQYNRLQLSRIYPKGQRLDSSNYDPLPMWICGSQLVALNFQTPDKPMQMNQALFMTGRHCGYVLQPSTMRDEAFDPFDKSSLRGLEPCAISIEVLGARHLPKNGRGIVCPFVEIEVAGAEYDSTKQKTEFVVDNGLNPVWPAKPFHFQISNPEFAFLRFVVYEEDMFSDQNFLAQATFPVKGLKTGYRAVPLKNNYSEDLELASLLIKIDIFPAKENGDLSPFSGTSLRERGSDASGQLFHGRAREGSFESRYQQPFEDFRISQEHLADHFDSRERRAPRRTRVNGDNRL
HGIII-sPLA2 inh: Inhibits HGIII-sPLA2 liposome hydrolysis, primary screen. QFRET BODIPY PC-A2 liposome hydrolysis, fluorescence. actives 0.56% (n = 370,000). inhibition, % at 12.2 µM. AID 743126. Q9NZ20;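 active means inhibition above mean plus 3 SD of compounds lying within the high and low control bounds, cut at about 19% in these data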
Tb MetRS inh: Trypanosoma brucei MetRS inhibition; purified T. brucei MetRS, ATP depletion, Kinase-Glo luminescence; inhibition, % at 11.9 µM; actives 0.4% (n = 360,000);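 active means inhibition above a per-plate cutoff of the control wells' mean inhibition plus 3 SD, cut at about 5.5% in these data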
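Assay system: T. brucei methionyl-tRNA synthetase, purified | Medium: HEPES buffer with MgCl2, KCl, DTT, spermine, BSA, pyrophosphatase | Compound: 11.9 µM single point | Incubation: 15 min enzyme-compound preincubation, 2 h reaction, 10 min detection, 25 °C | Measured by: Kinase-Glo luciferase luminescence reporting remaining unconsumed ATP | Measure: % inhibition normalized to control-well medians | Replication: Singlicate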
DAGLB inhibitor: diacylglycerol lipase beta (human) inhibition; HEK293T DAGLB membrane lysate, EnzChek fluorogenic substrate; inhibition, % at 5.17 µM; actives 0.059% (n = 340,000); AID 504411; in the data active means inhibition above about 34%
PLCb3 inh: blocks human PLC-beta3 enzyme activity. Q01970. Purified PLC-beta3, fluorogenic substrate, fluorescence. actives 0.18% (n = 370,000). inhibition, % at 12.2 µM; in the data active means inhibition above about 11%
TbMetRS confirm: confirmation of Trypanosoma brucei MetRS inhibitors; shares compounds with Tb MetRS inh; T. brucei MetRS enzyme, luminescence (ATP depletion); inhibition, % at 11.9 µM; actives 93% (n = 1,400); in the data active means inhibition above about 7%
Jurkat tox: Jurkat T cell cytotoxicity for MetRS hits; actives 12% (n = 1,400); inhibition, % at 8.3 µM; Jurkat cells viability, ATP luminescence; shares compounds with Tb MetRS inh; AID 624413; in the data active means inhibition above about 15%
TbMetRS FP orth: orthogonal test for Trypanosoma brucei MetRS inhibitors; shares compounds with Tb MetRS inh; purified T. brucei MetRS, fluorescence polarization; inhibition, % at 11.9 µM; actives 44% (n = 1,400); AID 651607; in the data active means inhibition above about 17%
A number is an active result.

Screening COc1cccc(N=C2SC(CC(=O)Nc3ccccc3)C(=O)N2Cc2ccccn2)c1 (stereo not given) returned PLC-gamma1 inh inactive, HGIII-sPLA2 inh inactive, Tb MetRS inh 6.6, DAGLB inhibitor inactive, PLCb3 inh inactive, TbMetRS confirm 11, Jurkat tox inactive and TbMetRS FP orth inactive.
Screening CC(C)(C)[C@H]1C=C(C(=O)NCc2nc3ccccc3[nH]2)O[C@@H](OCc2ccc(CO)cc2)C1 returned PLC-gamma1 inh inactive, HGIII-sPLA2 inh inactive, Tb MetRS inh 62, DAGLB inhibitor inactive, PLCb3 inh inactive, TbMetRS confirm 87, Jurkat tox inactive and TbMetRS FP orth 61.
C[C@H](CO)N1C[C@H](C)[C@@H](CN(C)C(=O)Nc2ccc(C(F)(F)F)cc2)Oc2ccc(NC(=O)Nc3ccccc3)cc2C1=O was read as PLC-gamma1 inh inactive, HGIII-sPLA2 inh inactive, Tb MetRS inh 6.1, DAGLB inhibitor inactive, PLCb3 inh inactive, TbMetRS confirm 18.3, Jurkat tox inactive and TbMetRS FP orth inactive.
CC(C)C[C@H]1COc2cc(N3CCSCC3)ccc2S(=O)(=O)N1C was read as PLC-gamma1 inh inactive, HGIII-sPLA2 inh inactive and PLCb3 inh inactive.
For COc1ccc(-n2c(CSc3ccc(Cl)cc3)n[nH]c2=S)cc1 the results were PLC-gamma1 inh inactive, HGIII-sPLA2 inh inactive and PLCb3 inh inactive.
Screening COc1ccc(-c2cccc3c4c([nH]c23)[C@@H]2C[C@H]3[C@@H](C(=O)N2CC4)[C@H](C)ON3C)cc1 returned PLC-gamma1 inh inactive, HGIII-sPLA2 inh inactive and PLCb3 inh inactive.
Screening O=C(Cn1cnnn1)NCCc1ccc(Cl)cc1Cl returned PLC-gamma1 inh inactive, HGIII-sPLA2 inh inactive, Tb MetRS inh 9.4, DAGLB inhibitor inactive, PLCb3 inh inactive, TbMetRS confirm 18, Jurkat tox inactive and TbMetRS FP orth inactive.
`COc1cccc(/C=N/Nc2nc3ccccc3[nH]2)c1O` gave PLC-gamma1 inh inactive, HGIII-sPLA2 inh inactive, Tb MetRS inh 8.8, DAGLB inhibitor inactive, PLCb3 inh inactive, TbMetRS confirm 10.4, Jurkat tox 95.8 and TbMetRS FP orth inactive.
`COC(=O)c1nnn(CC(=O)NC(=O)Nc2ccccc2)c1C(=O)OC` gave PLC-gamma1 inh inactive, HGIII-sPLA2 inh inactive, Tb MetRS inh 6.2, DAGLB inhibitor inactive, PLCb3 inh inactive, TbMetRS confirm 15, Jurkat tox inactive and TbMetRS FP orth inactive.
O=[N+]([O-])c1ccc(O)c(/C=N/Nc2nc3ccccc3[nH]2)c1 was read as PLC-gamma1 inh inactive, HGIII-sPLA2 inh inactive, Tb MetRS inh 9.5, DAGLB inhibitor inactive, PLCb3 inh inactive, TbMetRS confirm 14.2, Jurkat tox 97.5 and TbMetRS FP orth inactive.
C[C@@H]1COc2cccc(N3CCCC3)c2S(=O)(=O)N1 was read as PLC-gamma1 inh inactive, HGIII-sPLA2 inh inactive and PLCb3 inh inactive.
Screening COC(=O)C1=C(C)N(Cc2cccc(C(F)(F)F)c2)C(=NCC2CC2)NC1c1cccc(Cl)c1 (stereo not given) returned PLC-gamma1 inh inactive, HGIII-sPLA2 inh inactive and PLCb3 inh inactive.
`COC(=O)[C@]12C[C@H](CC(=O)NCc3cccc(C(F)(F)F)c3)C(=O)N(CCc3ccc(OC)c(OC)c3)C1=C[C@H](C(C)C)O[C@@H]2C1CC1` gave PLC-gamma1 inh inactive, HGIII-sPLA2 inh inactive and PLCb3 inh inactive.
Screening NS(=O)(=O)c1cccc(NC(=O)CSc2nc3ccccc3[nH]2)c1 returned PLC-gamma1 inh inactive, HGIII-sPLA2 inh inactive, Tb MetRS inh 7.8, DAGLB inhibitor inactive, PLCb3 inh inactive, TbMetRS confirm 16, Jurkat tox inactive and TbMetRS FP orth inactive.
Screening COc1ccc2nc(SCC(=O)NCc3ccc(F)cc3)[nH]c2c1 returned PLC-gamma1 inh inactive, HGIII-sPLA2 inh inactive, Tb MetRS inh inactive, DAGLB inhibitor inactive and PLCb3 inh inactive.
COc1ccc(COC(=O)CCNC(=O)c2ccc(Cl)cc2)cc1 was read as PLC-gamma1 inh inactive, HGIII-sPLA2 inh inactive, Tb MetRS inh 7.0, DAGLB inhibitor inactive, PLCb3 inh inactive, TbMetRS confirm 28, Jurkat tox inactive and TbMetRS FP orth inactive.
CCCCN1CC(COCc2ccccc2)Oc2cccc(NCc3cc(OC)c(OC)c(OC)c3)c2S1(=O)=O (stereo not given) was read as PLC-gamma1 inh inactive, HGIII-sPLA2 inh inactive and PLCb3 inh inactive.
For Cc1ccccc1Oc1cc(NC(=O)Cn2cnc([N+](=O)[O-])c2)cc([N+](=O)[O-])c1 the results were PLC-gamma1 inh inactive, HGIII-sPLA2 inh inactive, Tb MetRS inh 9.6, DAGLB inhibitor inactive, PLCb3 inh inactive, TbMetRS confirm 24, Jurkat tox inactive and TbMetRS FP orth 17.
Screening NS(=O)(=O)c1ccc(CCNC(=O)C(=O)c2c[nH]c3ccccc23)cc1 returned PLC-gamma1 inh inactive, HGIII-sPLA2 inh inactive, Tb MetRS inh 11.6, DAGLB inhibitor inactive, PLCb3 inh inactive, TbMetRS confirm 25.6, Jurkat tox inactive and TbMetRS FP orth inactive.
For C[C@H](CO)N1C[C@H](C)[C@@H](CN(C)S(=O)(=O)c2ccccc2)Oc2ccc(NC(=O)Nc3ccccc3)cc2C1=O the results were PLC-gamma1 inh inactive, HGIII-sPLA2 inh inactive, Tb MetRS inh 7.2, DAGLB inhibitor inactive, PLCb3 inh inactive, TbMetRS confirm 18.9, Jurkat tox inactive and TbMetRS FP orth inactive.
Cc1ccccc1NC(=O)[C@@H]1CC(=O)O[C@@H]1c1ccccc1 was read as PLC-gamma1 inh inactive, HGIII-sPLA2 inh inactive and PLCb3 inh inactive.
Cc1nn(CC(=O)NCCc2ccc(Cl)cc2Cl)c(C)c1[N+](=O)[O-] was read as PLC-gamma1 inh inactive, HGIII-sPLA2 inh inactive, Tb MetRS inh 16, DAGLB inhibitor inactive, PLCb3 inh inactive, TbMetRS confirm 33, Jurkat tox inactive and TbMetRS FP orth inactive.
COc1ccc(C(=O)NCC(=O)NCC(=O)OCc2ccc(Cl)cc2)cc1 was read as PLC-gamma1 inh inactive, HGIII-sPLA2 inh inactive, Tb MetRS inh inactive, DAGLB inhibitor inactive and PLCb3 inh inactive.
Cc1cccc(OCC(=O)NCc2ccccc2)c1 was read as PLC-gamma1 inh inactive, HGIII-sPLA2 inh inactive, Tb MetRS inh inactive, DAGLB inhibitor inactive and PLCb3 inh inactive.
Screening O=C(Nc1ccccc1)Nc1nnc(CSCc2ccccc2Cl)s1 returned PLC-gamma1 inh inactive, HGIII-sPLA2 inh inactive, Tb MetRS inh 12, DAGLB inhibitor inactive, PLCb3 inh inactive, TbMetRS confirm 61, Jurkat tox inactive and TbMetRS FP orth 55.
For Cc1ccc(S(=O)(=O)N(CC(=O)NC2CCC(C)CC2)c2cc(C)cc(C)c2)cc1 (stereo not given) the results were PLC-gamma1 inh inactive, HGIII-sPLA2 inh inactive and PLCb3 inh inactive.
`CCOc1cc(CN2CCc3c([nH]c4ccccc34)C2)ccc1OC` gave PLC-gamma1 inh inactive, HGIII-sPLA2 inh inactive, Tb MetRS inh inactive, DAGLB inhibitor inactive and PLCb3 inh inactive.
`CC1CN(c2ccc([N+](=O)[O-])c(NCCOc3ccc(Cl)cc3)c2)CC(C)N1` (stereo not given) gave PLC-gamma1 inh inactive, HGIII-sPLA2 inh inactive, Tb MetRS inh inactive, DAGLB inhibitor inactive and PLCb3 inh inactive.

Compound activity: PubChem BioAssay, The Scripps Research Institute Molecular Screening Center
